# Results taken from ChEMBL document CHEMBL1151228, “Three cyclooctapeptides and one glycoside from Microtoena prainiana” (J Nat Prod, 2004).
# The source made the active and inactive calls. No cut-off for these calls is given here. Where a SMILES comes first, the peptide text is derived from it.
# Legend:
# [1] = Cytotoxicity against human N04 cells by SRB assay; type: functional, cell-based
# Summary of the method: (§1)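 Sulforhodamine B (SRB) cytotoxicity assay on human tumour lines: breast cancer Bre04, lung cancer Lu04 and neuroma N04.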
# [2] = Cytotoxicity against human Bre04 cells by SRB assay; type: functional, cell-based; summary of the method: as §1
# [3] = Cytotoxicity against human Lu04 cells by SRB assay; type: functional, cell-based; summary of the method: as §1
# [4] = target: Angiotensin-converting enzyme (Homo sapiens) (UniProt P12821); experiment: Inhibition of ACE at 1 mg/ml
# Summary of the method: (§2)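 ACE extract (10 µg total protein) preincubated with sample for 30 min at 37 °C. HHL substrate then added for 15 min at 37 °C. NaOH and O-phthaldialdehyde added, stopped after 10 min with HCl. His-Leu fluorescence read at ex 405/em 535 nm. % inhibition = 100×(N−S)/(N−B) against negative and blank controls. Captopril positive control; at least three determinations.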
# Human alphaherpesvirus 2 = experiment: Antiviral activity against HSV2 333 infected in african green monkey Vero cells assessed as virus-induced cytopathic effect at 250 ug/ml; type: functional, organism-based
# Summary of the method: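 Vero cells infected with HSV-2 (strain 333); inhibition of viral replication read as cytopathic effect (CPE); compounds tested at 250 µg/mL; acyclovir as positive drug control.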
# [5] = target: Angiotensin-converting enzyme (Homo sapiens) (UniProt P12821); experiment: Inhibition of ACE at 0.1 mg/ml; summary of the method: as §2
# Sequence of Angiotensin-converting enzyme (Homo sapiens) (P12821 whole entry): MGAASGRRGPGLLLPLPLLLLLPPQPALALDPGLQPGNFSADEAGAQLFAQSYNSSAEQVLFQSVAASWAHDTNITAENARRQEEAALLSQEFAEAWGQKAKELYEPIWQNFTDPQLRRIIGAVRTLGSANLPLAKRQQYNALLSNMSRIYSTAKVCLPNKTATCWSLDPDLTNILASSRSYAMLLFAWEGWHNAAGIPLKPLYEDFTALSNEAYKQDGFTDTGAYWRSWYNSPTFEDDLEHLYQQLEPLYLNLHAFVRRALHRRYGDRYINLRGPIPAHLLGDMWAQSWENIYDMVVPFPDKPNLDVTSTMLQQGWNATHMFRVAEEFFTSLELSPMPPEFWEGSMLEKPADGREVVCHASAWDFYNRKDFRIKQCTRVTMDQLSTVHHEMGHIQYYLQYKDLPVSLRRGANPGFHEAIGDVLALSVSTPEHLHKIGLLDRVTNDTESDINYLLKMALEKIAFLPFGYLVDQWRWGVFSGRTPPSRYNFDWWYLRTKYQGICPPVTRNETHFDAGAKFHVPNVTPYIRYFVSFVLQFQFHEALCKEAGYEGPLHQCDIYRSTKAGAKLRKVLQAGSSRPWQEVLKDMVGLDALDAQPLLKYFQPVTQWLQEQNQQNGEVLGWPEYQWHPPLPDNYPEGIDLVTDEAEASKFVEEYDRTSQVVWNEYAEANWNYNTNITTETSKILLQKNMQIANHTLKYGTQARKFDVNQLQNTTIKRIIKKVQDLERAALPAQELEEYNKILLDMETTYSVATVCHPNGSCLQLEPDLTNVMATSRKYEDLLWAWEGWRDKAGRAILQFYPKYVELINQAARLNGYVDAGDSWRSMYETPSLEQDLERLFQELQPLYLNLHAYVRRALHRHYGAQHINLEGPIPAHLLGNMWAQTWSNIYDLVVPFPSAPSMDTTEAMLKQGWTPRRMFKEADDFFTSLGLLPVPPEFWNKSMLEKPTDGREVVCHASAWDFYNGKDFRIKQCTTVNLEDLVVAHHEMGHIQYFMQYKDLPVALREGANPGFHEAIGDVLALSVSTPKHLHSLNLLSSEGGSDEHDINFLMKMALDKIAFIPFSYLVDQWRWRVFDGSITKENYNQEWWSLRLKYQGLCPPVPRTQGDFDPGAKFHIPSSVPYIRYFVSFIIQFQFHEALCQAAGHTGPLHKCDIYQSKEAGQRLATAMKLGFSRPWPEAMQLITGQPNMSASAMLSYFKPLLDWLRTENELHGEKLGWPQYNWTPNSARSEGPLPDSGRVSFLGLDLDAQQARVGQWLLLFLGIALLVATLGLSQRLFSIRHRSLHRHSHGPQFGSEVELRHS
inhibition [4],inhibition [5],Compound,IC50 [1],IC50 [2],IC50 [3],Activity (Human alphaherpesvirus 2)
–,–,CC(C)[C@@H]1NC(=O)[C@H](Cc2ccccc2)NC(=O)[C@H](Cc2ccccc2)NC(=O)[C@H](C)NC(=O)[C@H](C)NC(=O)CNC(=O)[C@H](Cc2ccccc2)NC(=O)[C@@H]2CCCN2C1=O [MICROTOENIN B] (cyclo(AAFFVPFG)),> 100 µg/mL,> 100 µg/mL,> 100 µg/mL,–
99.7%,75.5%,C[C@@H]1O[C@@H](O[C@@H]2[C@H]3O[C@@H](c4ccc(O)c(O)c4)CO[C@@H]3O[C@H](CO)[C@H]2OC(=O)/C=C/c2ccc(O)c(O)c2)[C@H](O)[C@H](O)[C@H]1O,–,–,–,inactive
–,–,CC(C)C[C@@H]1NC(=O)[C@H](Cc2ccc(O)cc2)NC(=O)[C@@H]2CCCN2C(=O)[C@H](C(C)C)NC(=O)[C@H](C)NC(=O)[C@H](Cc2ccccc2)NC(=O)[C@@H]2CCCN2C(=O)[C@H](C(C)C)NC1=O [MICROTOENIN A] (cyclo(AVPYLVPF)),> 100 µg/mL,> 100 µg/mL,> 100 µg/mL,–
–,–,CC[C@H](C)[C@@H]1NC(=O)[C@@H]2CCCN2C(=O)[C@H](CC(C)C)NC(=O)[C@@H]2CCCN2C(=O)[C@H](Cc2ccccc2)NC(=O)[C@H](CC(N)=O)NC(=O)[C@H](Cc2ccc(O)cc2)NC(=O)[C@@H]2CCCN2C1=O [MICROTOENIN C] (cyclo(FPLPIPYN)),> 100 µg/mL,> 100 µg/mL,> 100 µg/mL,–
99.3%,71.4%,C[C@@H]1O[C@@H](O[C@H]2[C@H](O)[C@@H](COC(=O)/C=C/c3ccc(O)c(O)c3)O[C@H]3OC[C@H](c4ccc(O)c(O)c4)O[C@@H]32)[C@H](O)[C@H](O)[C@H]1O,–,–,–,inactive
99.8%,67.5%,COc1cc(/C=C/C(=O)O[C@H]2[C@H](O[C@@H]3O[C@@H](C)[C@H](O)[C@@H](O)[C@H]3O)[C@H]3O[C@@H](c4ccc(O)c(O)c4)CO[C@@H]3O[C@@H]2CO)ccc1O,–,–,–,inactive
–,–,CC(C)C[C@@H]1NC(=O)[C@H](C(C)C)NC(=O)[C@@H]2CCCN2C(=O)[C@H](Cc2ccccc2)NC(=O)[C@H](C)NC(=O)[C@H](C(C)C)NC(=O)[C@@H]2CCCN2C(=O)[C@H](Cc2ccc(O)cc2)NC1=O (cyclo(AFPVLYPV)),–,–,–,inactive
–,–,CC(C)[C@@H]1NC(=O)[C@@H]2CCCN2C(=O)[C@H](Cc2ccccc2)NC(=O)CNC(=O)[C@H](C)NC(=O)[C@H](C)NC(=O)[C@H](Cc2ccccc2)NC(=O)[C@H](Cc2ccccc2)NC1=O (cyclo(AAGFPVFF)),–,–,–,inactive
–,–,CC[C@@H](C)[C@@H]1NC(=O)[C@@H]2CCCN2C(=O)[C@H](Cc2ccc(O)cc2)NC(=O)[C@H](CC(N)=O)NC(=O)[C@H](Cc2ccccc2)NC(=O)[C@@H]2CCCN2C(=O)[C@H](CC(C)C)NC(=O)[C@@H]2CCCN2C1=O,–,–,–,inactive
